Experimental data reported in ChEMBL document CHEMBL1134646, “Quadruplex-interactive agents as telomerase inhibitors: synthesis of porphyrins and structure-activity relationship for the inhibition of telomerase” (J Med Chem, 2001).
Where “and” joins values, the source holds several entries; their conditions need not be identical. Identical values can stand only once. Each block holds one compound with its values, some of them ahead of it.

Columns and labels:
[1] = target: T1, Telomerase reverse transcriptase (Homo sapiens, UniProt O14746); assay: Apparent telomerase inhibition by mixed mechanism
[2] = target: T1, Telomerase reverse transcriptase; assay: Effect of meso group on telomerase inhibition at 25 uM
Method in brief: (§1)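 HeLa cell extract (60 µg total protein) as the telomerase source in a primer-extension assay with 1 µM 5′-biotinylated (TTAGGG)3 primer, 1.2 µM 32P-dGTP, and 1 mM each of dATP and dTTP. Buffer was Tris-OAc at pH 8.5 with KOAc, MgCl2, BME and spermidine. Porphyrin was fixed at 25 µM and reactions ran at 37 °C for 30 min. Products were run on 8% denaturing PAGE and quantified by autoradiogram densitometry, giving % inhibition relative to a porphyrin-free control.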

[3] = target: T1, Telomerase reverse transcriptase; assay: Effect of varying the number and disposition of charged groups around the compound nucleus on telomerase inhibition at 25 uM; method in brief: as §1
[4] = target: T1, Telomerase reverse transcriptase; assay: Effect of uncharged hydrogen bonding group on telomerase inhibition at 25 uM; method in brief: as §1
[5] = target: T1, Telomerase reverse transcriptase; assay: Effect of combination of charged and hydrogen bonding groups on telomerase inhibition at 25 uM; method in brief: as §1
[6] = target: T1, Telomerase reverse transcriptase; assay: Dependence of telomerase inhibition on the ability to stack with G-tetrads; details: concentration not given here; method in brief: as §1
[7] = target: T1, Telomerase reverse transcriptase; assay: Effect of substituent bulk on telomerase inhibition at 25 uM; method in brief: as §1
[8] = target: T1, Telomerase reverse transcriptase; assay: Apparent telomerase inhibition by G-quadruplex mechanism
[9] = target: T1, Telomerase reverse transcriptase; assay: Percentage inhibition of human telomerase at 25 uM concentration in HeLa cell; type: cell-based; method in brief: as §1

T1 sequence (O14746 whole entry): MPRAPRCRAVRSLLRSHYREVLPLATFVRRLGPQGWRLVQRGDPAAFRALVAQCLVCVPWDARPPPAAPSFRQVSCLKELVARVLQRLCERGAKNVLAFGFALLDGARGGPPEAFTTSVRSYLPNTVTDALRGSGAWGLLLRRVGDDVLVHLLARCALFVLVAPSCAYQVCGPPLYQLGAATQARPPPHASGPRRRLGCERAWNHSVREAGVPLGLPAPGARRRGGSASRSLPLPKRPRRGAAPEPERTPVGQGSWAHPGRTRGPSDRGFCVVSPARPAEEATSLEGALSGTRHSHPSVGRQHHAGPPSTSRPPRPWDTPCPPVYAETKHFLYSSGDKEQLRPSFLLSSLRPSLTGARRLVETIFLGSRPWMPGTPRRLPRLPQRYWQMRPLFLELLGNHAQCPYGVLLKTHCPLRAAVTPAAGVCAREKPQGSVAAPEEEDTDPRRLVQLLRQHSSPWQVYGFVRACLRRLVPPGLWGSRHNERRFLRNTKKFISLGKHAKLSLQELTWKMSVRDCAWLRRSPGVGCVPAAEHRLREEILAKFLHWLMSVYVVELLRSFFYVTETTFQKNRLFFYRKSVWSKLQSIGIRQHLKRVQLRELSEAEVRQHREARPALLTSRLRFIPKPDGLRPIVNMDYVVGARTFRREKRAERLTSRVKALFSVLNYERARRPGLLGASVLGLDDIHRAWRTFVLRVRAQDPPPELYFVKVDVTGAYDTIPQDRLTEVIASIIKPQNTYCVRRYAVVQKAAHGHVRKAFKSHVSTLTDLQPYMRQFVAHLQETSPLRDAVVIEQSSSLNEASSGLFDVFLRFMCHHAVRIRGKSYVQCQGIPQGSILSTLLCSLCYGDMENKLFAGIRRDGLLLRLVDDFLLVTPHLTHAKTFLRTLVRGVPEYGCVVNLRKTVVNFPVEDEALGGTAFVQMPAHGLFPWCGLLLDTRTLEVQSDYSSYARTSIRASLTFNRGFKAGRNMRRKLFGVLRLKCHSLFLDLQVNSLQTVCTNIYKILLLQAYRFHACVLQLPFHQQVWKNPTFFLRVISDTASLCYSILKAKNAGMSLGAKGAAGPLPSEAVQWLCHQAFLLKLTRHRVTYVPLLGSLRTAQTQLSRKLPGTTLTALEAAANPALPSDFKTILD

SMILES: C[n+]1ccc(-c2c3nc(c(-c4ccc(C(=O)NCCBr)cc4)c4nc(c(-c5cc[n+](C)cc5)c5ccc([nH]5)c(-c5cccc(C(=O)NCCBr)c5)c5ccc2[nH]5)C=C4)C=C3)cc1
IC50 [1]: 15 µM

SMILES: C[n+]1ccc(-c2c3nc(c(-c4cc[n+](C)cc4)c4ccc([nH]4)c(-c4cc[n+](C)cc4)c4ccc([nH]4)c(-c4cc[n+](C)cc4)c4nc2C=C4)C=C3)cc1
inhibition [2]: 67% | inhibition [3]: 62% | inhibition [4]: 60% | inhibition [5]: 60% | inhibition [6]: 66% | inhibition [7]: 60%

SMILES: C[n+]1ccc(-c2c3nc(c(-c4cc[n+](C)cc4)c4ccc([nH]4)c(-c4cc[n+](C)cc4)c4nc(c(-c5cc[n+](C)cc5)c5ccc2[nH]5)C=C4)C=C3)cc1 [TMPYP4 CHLORIDE]
IC50 [8]: 6.25 µM and 10 µM

SMILES: C[n+]1cccc(-c2c3nc(c(-c4ccc[n+](C)c4)c4ccc([nH]4)c(-c4ccc[n+](C)c4)c4ccc([nH]4)c(-c4ccc[n+](C)c4)c4nc2C=C4)C=C3)c1
IC50 [8]: 25 µM and 12 µM | inhibition [7]: 50%

SMILES: C[n+]1cccc(-c2c3ccc([nH]3)c(-c3cc4ccccc4[n+](C)c3)c3nc(c(-c4cc5ccccc5[n+](C)c4)c4nc(c(-c5cc6ccccc6[n+](C)c5)c5ccc2[nH]5)C=C4)C=C3)c1
IC50 [1]: 5 µM

inhibition [9]: 0%
SMILES: CC1=C(CCNCCN)c2cc3[nH]c(cc4[nH]c(cc5nc(cc1n2)C(C)=C5CCNCCN)c(C)c4CCNCCN)c(CCNCCN)c3C

SMILES: C[n+]1cccc(-c2c3nc(c(-c4cc5ccccc5[n+](C)c4)c4ccc([nH]4)c(-c4ccc[n+](C)c4)c4nc(c(-c5cc6ccccc6[n+](C)c5)c5ccc2[nH]5)C=C4)C=C3)c1
IC50 [1]: 10 µM

inhibition [2]: 32% | inhibition [3]: 37% | inhibition [4]: 28% | inhibition [5]: 30% | inhibition [6]: 14% | inhibition [7]: 28%
SMILES: C[n+]1cc(-c2c3nc(c(-c4cc5ccccc5[n+](C)c4)c4ccc([nH]4)c(-c4cc5ccccc5[n+](C)c4)c4ccc([nH]4)c(-c4cc5ccccc5[n+](C)c4)c4nc2C=C4)C=C3)cc2ccccc21

SMILES: OCC[n+]1ccc(-c2c3nc(c(-c4cc[n+](CCO)cc4)c4ccc([nH]4)c(-c4cc[n+](CCO)cc4)c4ccc([nH]4)c(-c4cc[n+](CCO)cc4)c4nc2C=C4)C=C3)cc1
IC50 [1]: 30 µM
